Shown are actives, neighbours in structure and some others; about 2.1% of the full set was active somewhere.
RanGTP-Impb inh – inhibitors of RanGTP-importin-beta interaction, primary screen, biochemical, FRET, CFP-Ran, YFP-importin-beta, homogeneous | actives 1.1% (n = 300,000) | cell-free CFP-Ran/YFP-importin-beta FRET ratio | inhibition, % (test concentration not listed);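 active = more than half of the replicate wells show a fall in the fluorescence ratio signal beyond about 16%, limit read from the data, passing the limit was not always enough; inconclusive = exactly half of the replicate wells pass the set limit; inactive = fewer than half of replicates pass the limit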;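 note: 0% = DMSO wells and 100% = Ran loaded with GDP instead of GTP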
Runt-CBFb FRET – blocks binding of human RUNX1 Runt domain to CBFb. actives 0.46% (n = 220,000). inhibition, % at 20 µM. Q01196+Q13951. AID 1496. Cerulean-Runt/Venus-CBFb FRET ratio 530/480, 1 h;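 active = inhibition over about 50% at 20 µM in the single-dose screen, limit read from the data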;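 note: 0% = DMSO wells and 100% = excess unlabeled CBFb competitor control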
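Assay system: Cerulean-Runt domain fusion protein, energy donor; Signal: fluorescence energy transfer, 422 nm excitation, 530/480 nm emission; Timing: 1 h compound exposure, room temperature; Control set: unlabeled CBFb; Medium: Tris buffer pH 7.5 with salts and BSA; Compound: single test concentration of 20 µM, 1% DMSO final; Probe or stimulus: Venus-CBFb 100 nM.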
L929 necroptosis – blocks zVAD induced death of L929 cells; L929 zVAD necroptosis rescue, ATP luminescence, 24 h; with zVAD 60 µM; viability rescue, % at 10 µM; actives 0.38% (n = 220,000); AID 1377;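 active = activation, scaled between plate controls, above about 75%, limit read from the data; inactive = activation under that limit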;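 note: 0% = zVAD with DMSO and 100% = DMSO alone without zVAD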
TNF necrop inh – blocks TNF-alpha induced death of Jurkat FADD-/- cells | Jurkat FADD-/- TNF necroptosis rescue, ATP luminescence, 24 h; 0 = TNF only, 100 = no-TNF cells | activation (protection from cell death), % at 10 µM | actives 0.068% (n = 220,000) | AID 463075;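 active = activation, meaning protection from cell death, of at least 50% relative to plate controls; inactive = activation below 50%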;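 note: necroptosis triggered by 40 ng/mL TNF-alpha added together with compound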
Hck Nef HTS – blocks Nef-activated human Hck kinase. P08631. Recombinant Hck-YEEI plus Nef, Z-Lyte FRET kinase assay. inhibition, % at 20 µM. actives 0.68% (n = 220,000). AID 463187;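 active = Hck-Nef kinase inhibition above about 50%, limit read from the data; inactive = inhibition below that limit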;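 note: 0% = DMSO with Hck plus Nef and 100% = Hck alone without Nef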
Runt-SMMHC FRET – inhibitors of human RUNX1 Runt domain binding to CBFb-SMMHC | actives 0.74% (n = 220,000) | Q01196+Q13951 | Cerulean-Runt/Venus-CBFb-SMMHC FRET ratio 530/480, 1 h | inhibition, % at 20 µM;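 active = mean inhibition across duplicate retests at 20 µM reaching about 50%, limit read from the data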;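 note: 0% = DMSO wells and 100% = wells with excess untagged CBFb-SMMHC; inhibitors lower the FRET ratio by blocking Runt binding to CBFb-SMMHC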
Hck-Nef confirm – Hck-Nef kinase inhibition, confirmation; AID 463188; Recombinant Hck-YEEI:Nef, Z-Lyte FRET kinase assay; calls only at 10 µM; shares compounds with Hck Nef HTS; actives 28% (n = 1,300);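 active = average inhibition of at least 50%, with Z-scores no higher than 3 in both the phospho-tyrosine peptide and fluorescence counterscreens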
* = called active by the depositor; i = inactive; ? = inconclusive; . = not tested or not shown; + = active, no number.

SMILES	RanGTP-Impb inh	Runt-CBFb FRET	L929 necroptosis	TNF necrop inh	Hck Nef HTS	Runt-SMMHC FRET	Hck-Nef confirm
COc1ccc(OC)c(-c2c3cc(O)c(=O)cc-3oc3cc(O)c(O)cc23)c1	.	-283	3	-5	54*	i	i
CCc1ccc(NC(=O)c2ccc(NC3=NC4CS(=O)(=O)CC4S3)cc2)cc1 (stereo unspecified)	-7	.	.	.	.	.	.
O=C(O)CC/C(=N\NC(=O)CNC(=O)c1ccc(F)cc1)c1ccccc1	-1	1	0	0	7	-5	.
Cc1cc(NC(=O)c2nn(C)c(C)c2Br)no1	-4	.	.	.	.	.	.
CC(=O)Nc1ccc(OCCC[n+]2ccccc2)cc1	17*	-1	10	1	16	-2	.
O=C(Nc1ccc2oc(=O)ccc2c1)c1ccc(-c2cccc([N+](=O)[O-])c2)o1	?	1	0	-19	66*	-4	i
O=S(=O)(O)c1cccc(N=Nc2c(O)ccc3ccccc23)c1	-6	-5	0	-3	85*	-195	+
O=C1/C(=C/c2ccco2)CCc2ccccc21	2	13	0	-2	100*	5	i
COC(=O)c1ccc(C(=O)OC)c(NC(=S)N2CCCC2)c1	11	.	.	.	.	.	.
CC(=O)Nc1sc(N/N=C/c2ccc(O)cc2)nc1-c1ccc(C)cc1	0	7	7	-1	69*	0	i
COCCNc1oc(/C=C/c2ccccc2OC)nc1S(=O)(=O)c1ccccc1	4	.	.	.	.	.	.
CCOC(=O)C1=C(C)C(c2ccc(OC)cc2OC)NC(=O)N1 (stereo unspecified)	-1	-3	-1	1	1	0	.
COc1cccc(C(=O)C2CCCN(C(=O)c3cccc(C#CC(C)(C)O)c3)C2)c1 (stereo unspecified)	-1	0	0	2	17	0	.
N#Cc1c2c(c(NCCOCCO)n3c1nc1ccccc13)CCCC2	-4	39	1	0	15	85*	.
CCOC(=O)C1=C(Cc2ccc(OC)cc2)C(=O)c2ccccc2C1=O	.	17	-1	-21	-8	-2	.
O=C(c1ccccc1Cc1ccccc1)N1CCN(S(=O)(=O)c2ccccc2[N+](=O)[O-])CC1	-1	.	.	.	.	.	.
O=C(Cn1ncc(Cl)c(Cl)c1=O)c1ccc(Cl)cc1	-4	1	0	-14	-1	0	.
Cc1cccn2c(=O)c3cc(C#N)c(=O)n(CC4CCCO4)c3nc12 (stereo unspecified)	.	22	0	-3	+	60*	.
O=c1c(-c2nc3ccccc3s2)cccn1Cc1ccccc1	9	12	0	0	8	32	.
O=C(N=Nc1c(O)n(C2OC(=O)c3ccccc32)c2ccccc12)c1ccco1 (stereo unspecified)	3	-8	1	-2	65*	-3	i
COc1ccccc1N1CCN(C(=O)CSc2nc(C)c(C)c(=O)[nH]2)CC1	?	-1	0	0	66*	4	i
COCCN(CCOC)Cc1c(O)ccc2c1O/C(=C\c1ccco1)C2=O	-57	.	.	.	.	.	.
CCC(=O)N1N=C(c2cccs2)CC1c1ccco1 (stereo unspecified)	-5	2	4	1	24	1	.
Cn1c2ccccc2c(=O)c2c(=O)n(Cc3ccco3)c(-c3ccc(C(C)(C)C)cc3)nc21	2	2	0	-4	55*	4	i
CCOC(=O)c1cc(-c2ccc(/C=C3/C(=O)NC(=O)C(C#N)=C3C)o2)ccc1Cl	-5	17	1	-13	81*	-5	+
Cc1ccc2[nH]c3c(c2c1)SC(C)(C)CC3=O	21*	18	13	2	20	29	.
